Results taken from ChEMBL document CHEMBL1157717, “Design, synthesis and biological evaluation of 6-(benzyloxy)-4-methylquinolin-2(1H)-one derivatives as PDE3 inhibitors” (Bioorg Med Chem, 2010).

Legend:
[1] = molecular target: T1, cGMP-inhibited 3',5'-cyclic phosphodiesterase 3A (Homo sapiens, UniProt Q14432); experiment: Inhibition of human PDE3A by fluorescence microplate reader
Summary of the method: (§1)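 IMAP fluorescence-polarization PDE assay: 1 ng PDE3A or PDE3B, 100 nM FAM-cAMP in IMAP reaction buffer, 60 min at room temperature. Binding reagent (1:600) added for a further 60 min at room temperature. Read at ex 485/em 528 nm, in duplicate. % activity is normalised to the no-enzyme and maximum-FP values. IC50 comes from a sigmoidal fit over 0.01–100 μM.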

[2] = molecular target: T2, cGMP-inhibited 3',5'-cyclic phosphodiesterase 3B (Homo sapiens, UniProt Q13370); experiment: Inhibition of human PDE3B by fluorescence microplate reader; summary of the method: as §1
Target sequence in this assay (Q13370 whole entry): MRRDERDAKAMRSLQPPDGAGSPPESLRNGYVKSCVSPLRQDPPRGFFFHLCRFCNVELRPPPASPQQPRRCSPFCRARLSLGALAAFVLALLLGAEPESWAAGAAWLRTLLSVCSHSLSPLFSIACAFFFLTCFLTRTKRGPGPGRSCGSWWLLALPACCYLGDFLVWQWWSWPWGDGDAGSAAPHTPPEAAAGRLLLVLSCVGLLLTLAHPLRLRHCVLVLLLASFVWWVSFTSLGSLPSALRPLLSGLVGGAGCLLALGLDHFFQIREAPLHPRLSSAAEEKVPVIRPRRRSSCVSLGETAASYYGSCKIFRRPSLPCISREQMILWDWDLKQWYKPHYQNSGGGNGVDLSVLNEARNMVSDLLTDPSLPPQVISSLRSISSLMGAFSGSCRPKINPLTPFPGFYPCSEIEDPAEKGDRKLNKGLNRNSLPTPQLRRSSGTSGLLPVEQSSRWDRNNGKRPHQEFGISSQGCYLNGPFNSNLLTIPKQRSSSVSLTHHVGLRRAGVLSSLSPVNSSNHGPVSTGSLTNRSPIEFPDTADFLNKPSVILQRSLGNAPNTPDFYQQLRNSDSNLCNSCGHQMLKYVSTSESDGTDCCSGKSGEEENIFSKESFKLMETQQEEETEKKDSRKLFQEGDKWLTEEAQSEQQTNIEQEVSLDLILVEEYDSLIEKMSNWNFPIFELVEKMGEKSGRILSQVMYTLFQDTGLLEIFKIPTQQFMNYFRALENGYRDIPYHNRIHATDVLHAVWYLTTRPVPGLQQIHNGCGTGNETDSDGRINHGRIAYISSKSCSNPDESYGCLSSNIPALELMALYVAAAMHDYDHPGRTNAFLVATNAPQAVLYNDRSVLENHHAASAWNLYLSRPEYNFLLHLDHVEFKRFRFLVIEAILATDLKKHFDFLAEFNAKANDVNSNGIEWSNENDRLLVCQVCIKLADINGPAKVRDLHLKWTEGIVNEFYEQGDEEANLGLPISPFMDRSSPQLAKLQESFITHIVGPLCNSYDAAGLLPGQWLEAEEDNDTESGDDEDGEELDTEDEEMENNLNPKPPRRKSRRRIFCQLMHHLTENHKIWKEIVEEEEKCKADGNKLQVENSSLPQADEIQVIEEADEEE

[3] = molecular target: T1, cGMP-inhibited 3',5'-cyclic phosphodiesterase 3A; experiment: Ratio of IC50 for vesnarinone to IC50 for drug against human PDE3A by fluorescence microplate reader
[4] = molecular target: T2, cGMP-inhibited 3',5'-cyclic phosphodiesterase 3B; experiment: Ratio of IC50 for vesnarinone to IC50 for drug against human PDE3B by fluorescence microplate reader
Target sequence in this assay (Q13370 whole entry, looked up): as the sequence (Q13370 whole entry) above

[5] = Positive inotropic activity in isolated reserpine-treated Wistar rat whole atrium assessed as contraction at 1 uM (Rvb=100+/-3%); format: functional, Cardiac atrium
Summary of the method: (§2)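 Male Wistar rats (250–350 g) received reserpine 5 mg/kg ip 24 h before thiopental anaesthesia. Whole atria were mounted in Krebs–Henseleit gassed with 95% O2/5% CO2, 35–37 °C, pH 7.35–7.45, under about 0.5 g resting tension with 40–50 min equilibration. Only tyramine (1.5 μM)-unresponsive preparations were used. Compounds were added cumulatively (1–100 μM), with isometric force and rate recorded. Values are mean ± SEM, six atria.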

[6] = Positive inotropic activity in isolated reserpine-treated Wistar rat whole atrium assessed as contraction at 10 uM (Rvb=100+/-3%); format: functional, Cardiac atrium; summary of the method: as §2
[7] = Positive inotropic activity in isolated reserpine-treated Wistar rat whole atrium assessed as contraction at 100 uM (Rvb=100+/-3%); format: functional, Cardiac atrium; summary of the method: as §2
[8] = Positive inotropic activity in isolated reserpine-treated Wistar rat whole atrium assessed as heart rate at 10 uM (Rvb=100+/-2%); format: functional, Cardiac atrium; summary of the method: as §2
[9] = Positive inotropic activity in isolated reserpine-treated Wistar rat whole atrium assessed as heart rate at 100 uM (Rvb=100+/-2%); format: functional, Cardiac atrium; summary of the method: as §2
[10] = Positive inotropic activity in isolated reserpine-treated Wistar rat whole atrium assessed as contraction at 1 uM (Rvb=100+/-4%); format: functional, Cardiac atrium; summary of the method: as §2
[11] = Positive inotropic activity in isolated reserpine-treated Wistar rat whole atrium assessed as contraction at 10 uM (Rvb=100+/-4%); format: functional, Cardiac atrium; summary of the method: as §2
[12] = Positive inotropic activity in isolated reserpine-treated Wistar rat whole atrium assessed as contraction at 100 uM (Rvb=100+/-4%); format: functional, Cardiac atrium; summary of the method: as §2
[13] = Positive inotropic activity in isolated reserpine-treated Wistar rat whole atrium assessed as heart rate at 1 uM (Rvb=100+/-3%); format: functional, Cardiac atrium; summary of the method: as §2
[14] = Positive inotropic activity in isolated reserpine-treated Wistar rat whole atrium assessed as heart rate at 10 uM (Rvb=100+/-3%); format: functional, Cardiac atrium; summary of the method: as §2
[15] = Positive inotropic activity in isolated reserpine-treated Wistar rat whole atrium assessed as heart rate at 100 uM (Rvb=100+/-3%); format: functional, Cardiac atrium; summary of the method: as §2
[16] = molecular target: T1, cGMP-inhibited 3',5'-cyclic phosphodiesterase 3A; experiment: Ratio of IC50 for vesnarinone to IC50 for drug against human PDE3A by fluorescence microplate reader
[17] = molecular target: T2, cGMP-inhibited 3',5'-cyclic phosphodiesterase 3B; experiment: Ratio of IC50 for vesnarinone to IC50 for drug against human PDE3B by fluorescence microplate reader
Target sequence in this assay (Q13370 whole entry, looked up): as the sequence (Q13370 whole entry) above

T1 sequence (Q14432 whole entry): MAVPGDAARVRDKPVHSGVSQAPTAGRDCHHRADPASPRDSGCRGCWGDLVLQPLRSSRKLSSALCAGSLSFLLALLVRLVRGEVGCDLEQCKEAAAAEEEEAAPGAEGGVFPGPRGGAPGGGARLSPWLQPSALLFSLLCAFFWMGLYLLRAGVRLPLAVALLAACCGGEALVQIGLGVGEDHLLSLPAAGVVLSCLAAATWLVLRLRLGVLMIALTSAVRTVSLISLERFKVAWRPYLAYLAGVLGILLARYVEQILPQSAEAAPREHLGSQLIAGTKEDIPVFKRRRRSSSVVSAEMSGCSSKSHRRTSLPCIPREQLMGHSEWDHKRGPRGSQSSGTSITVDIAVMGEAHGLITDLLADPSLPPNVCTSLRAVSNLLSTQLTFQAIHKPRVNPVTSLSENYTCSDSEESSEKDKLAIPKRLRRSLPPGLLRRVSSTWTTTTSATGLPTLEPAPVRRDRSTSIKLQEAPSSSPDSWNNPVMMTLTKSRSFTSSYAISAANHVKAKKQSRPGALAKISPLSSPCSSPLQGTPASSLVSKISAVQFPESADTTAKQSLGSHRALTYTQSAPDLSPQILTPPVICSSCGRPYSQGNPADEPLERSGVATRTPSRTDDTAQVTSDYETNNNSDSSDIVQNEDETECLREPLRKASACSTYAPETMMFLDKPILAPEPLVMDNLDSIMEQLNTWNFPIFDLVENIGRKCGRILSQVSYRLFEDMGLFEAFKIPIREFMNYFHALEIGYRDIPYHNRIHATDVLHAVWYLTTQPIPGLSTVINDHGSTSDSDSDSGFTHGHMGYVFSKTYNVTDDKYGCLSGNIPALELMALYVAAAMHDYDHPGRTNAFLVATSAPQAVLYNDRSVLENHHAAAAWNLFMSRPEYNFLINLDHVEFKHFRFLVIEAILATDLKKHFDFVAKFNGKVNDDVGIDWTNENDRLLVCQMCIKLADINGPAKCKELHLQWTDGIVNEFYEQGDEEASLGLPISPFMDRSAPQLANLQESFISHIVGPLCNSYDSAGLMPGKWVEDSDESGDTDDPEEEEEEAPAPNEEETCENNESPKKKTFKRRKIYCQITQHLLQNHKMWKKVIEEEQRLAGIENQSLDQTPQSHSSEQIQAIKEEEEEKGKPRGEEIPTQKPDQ

Row | Compound | IC50 [1] [µM] | IC50 [2] [µM] | further results
1 | Cc1cc(=O)[nH]c2ccc(OCc3cccc(C(=O)N4CCC(C)CC4)c3)cc12 | 0.43 | 1.61 | –
2 | Cc1cc(=O)[nH]c2ccc(OCc3cccc(C(=O)N4CCCC4)c3)cc12 | 0.64 | 1.2 | –
3 | Cc1cc(=O)[nH]c2ccc(OCc3cccc(C(=O)N4CCN(CCO)CC4)c3)cc12 | 1.65 | 2.8 | –
4 | Cc1cc(=O)[nH]c2ccc(OCc3cccc(C(=O)N4CCC(O)CC4)c3)cc12 | 1.35 | 0.91 | –
5 | Cc1cc(=O)[nH]c2ccc(OCc3cccc(C(=O)N4CCCCC4)c3)cc12 | 0.66 | 1.73 | –
6 | CCN1CCN(C(=O)c2cccc(COc3ccc4[nH]c(=O)cc(C)c4c3)c2)CC1 | 1.44 | 1.93 | Ratio IC50 [3]: 25; Ratio IC50 [4]: 8; Activity [5]: 101%; Activity [6]: 123%; Activity [7]: 146%; Activity [8]: 108%; Activity [9]: 116%
7 | Cc1cc(=O)[nH]c2ccc(OCc3cccc(C(=O)N4CCC(C(=O)O)CC4)c3)cc12 | 0.84 | 1.28 | –
8 | Cc1cc(=O)[nH]c2ccc(OCc3cccc(C(=O)N4CCOCC4)c3)cc12 | 1.34 | 1.54 | –
9 | COc1ccc(C(=O)N2CCN(c3ccc4c(c3)CCC(=O)N4)CC2)cc1OC [VESNARINONE] | 10.7 | 13.2 | Activity [10]: 102%; Activity [11]: 121%; Activity [12]: 141%; Activity [13]: 103%; Activity [14]: 109%; Activity [15]: 114%
10 | Cc1cc(=O)[nH]c2ccc(OCc3cccc(C(=O)N4CCC(=O)CC4)c3)cc12 | 1.26 | 1.14 | –
11 | Cc1cc(=O)[nH]c2ccc(OCc3cccc(C(=O)N4CCN(C)CC4)c3)cc12 | 1.76 | 3.51 | Ratio IC50 [16]: 6; Ratio IC50 [17]: 4
